Results taken from ChEMBL document CHEMBL1145847, “(S)-N-[1-(3-morpholin-4-ylphenyl)ethyl]- 3-phenylacrylamide: an orally bioavailable KCNQ2 opener with significant activity in a cortical spreading depression model of migraine” (J Med Chem, 2003).

Assays:
[1] = target: Potassium voltage-gated channel subfamily KQT member 2 (Mus musculus) (UniProt Q9Z351); test: Threshold for augmenting KCNQ2 current in HEK 293 stable cell line expressing mKCNQ2 channel; format: functional, cell-based; conditions: HEK293
Chain of Potassium voltage-gated channel subfamily KQT member 2 (Mus musculus) (Q9Z351 whole entry, the tested form may be a part): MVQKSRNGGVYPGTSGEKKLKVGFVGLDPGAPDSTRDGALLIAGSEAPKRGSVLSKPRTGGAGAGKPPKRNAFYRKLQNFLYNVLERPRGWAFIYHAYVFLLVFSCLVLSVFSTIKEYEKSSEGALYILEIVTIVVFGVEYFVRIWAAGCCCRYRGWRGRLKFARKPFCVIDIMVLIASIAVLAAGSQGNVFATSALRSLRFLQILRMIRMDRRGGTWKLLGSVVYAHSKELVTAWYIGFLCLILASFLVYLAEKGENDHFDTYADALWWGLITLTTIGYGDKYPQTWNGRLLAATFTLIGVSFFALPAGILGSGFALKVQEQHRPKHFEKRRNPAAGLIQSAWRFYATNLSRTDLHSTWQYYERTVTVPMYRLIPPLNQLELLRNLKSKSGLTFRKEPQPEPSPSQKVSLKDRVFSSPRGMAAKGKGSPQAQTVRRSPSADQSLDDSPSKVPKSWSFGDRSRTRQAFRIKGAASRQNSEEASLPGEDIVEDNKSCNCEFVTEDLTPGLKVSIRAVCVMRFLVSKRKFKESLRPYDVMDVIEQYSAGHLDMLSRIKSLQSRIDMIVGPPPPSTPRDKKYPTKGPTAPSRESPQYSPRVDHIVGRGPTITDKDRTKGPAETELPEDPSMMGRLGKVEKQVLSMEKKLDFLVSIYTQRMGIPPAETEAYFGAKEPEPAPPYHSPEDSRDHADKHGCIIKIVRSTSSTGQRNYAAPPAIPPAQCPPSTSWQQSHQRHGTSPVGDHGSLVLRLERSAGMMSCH
Procedure, shortened: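 HEK 293 cells stably expressing mKCNQ2, voltage-clamped at -40 mV; compound applied by local superfusion at increasing concentrations, then washed with compound-free saline; concentration–response from three cells with logistic fit.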

[2] = Ratio of concentration of compound in brain to the concentration in plasma; conditions: brain and plasma, B/P ratio
[3] = Concentration determined in rat plasma after 6 hr; format: ADME, organism-based
Procedure, shortened: (§1)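 Sprague–Dawley rats (n = 3) dosed po at 20 mg/kg as a solution in 100% PEG-400; brain and plasma sampled at 6 h.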

Rattus norvegicus [4] = test: Ability to reduce the total number of proximal depolarizations was tested in rat parietal cortex at 30 mg/kg, ig; format: functional; conditions: route intragastric
Procedure, shortened: (§2)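 Rats; cortical spreading depression evoked by 10 min application of crystalline KCl to a small parietal cortex region. Compound given intragastrically in PEG 400 vehicle. Depolarizations counted in proximal and distal leads per animal; proximal/distal ratio calculated per group. Group mean ± SEM; Kruskal–Wallis with Dunn's posttest.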

[5] = Ratio of proximal to distal depolarizations determined in rat at 3 mg/kg; format: functional; procedure, shortened: as §2
[6] = Concentration determined in rat brain after 6 hr; format: ADME, organism-based; procedure, shortened: as §1
[7] = Half-life determined at 1 mg/kg, iv, in dog; format: ADME, organism-based, Canis lupus familiaris; set-up: dose 1 mg/kg; conditions: in vivo
Procedure, shortened: (§3)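 Beagle dogs (n = 3), 1 mg/kg iv as a solution in 50% PEG-400/50% H2O; plasma pharmacokinetics giving clearance, half-life and steady-state volume of distribution.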

[8] = Ratio of proximal to distal depolarizations determined in rat at 10 mg/kg; format: functional; procedure, shortened: as §2
[9] = target: Potassium voltage-gated channel subfamily KQT member 2 (Mus musculus, UniProt Q9Z351); test: Induced current in Xenopus laevis oocytes expressing cloned mKCNQ2 channels; format: functional, cell-based, Oocyte
Chain of Potassium voltage-gated channel subfamily KQT member 2 (Q9Z351 whole entry): as the sequence (Q9Z351 whole entry, the tested form may be a part) above
Procedure, shortened: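 Two-electrode voltage clamp of Xenopus laevis oocytes expressing cloned mKCNQ2; outward current at -40 mV expressed as percent of compound-free control; concentration–response fit for EC50, n = 4–7 oocytes.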

[10] = tmax determined dog at 3 mg/kg, po; format: ADME, organism-based, Canis lupus familiaris; set-up: dose 3 mg/kg, route oral; conditions: in vivo
Procedure, shortened: (§4)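 Beagle dogs (n = 3), oral solution at 3 mg/kg in 50% PEG-400/50% H2O, with iv reference at 1 mg/kg; tmax and oral bioavailability derived.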

[11] = Volume of distribution was determined in dog at 1 mg/kg, iv; format: ADME, organism-based, Canis lupus familiaris; set-up: dose 1 mg/kg, route intravenous; conditions: in vivo, read-out: Vdss; procedure, shortened: as §3
[12] = Clearance rate determined at 1 mg/kg, iv, in dog; format: ADME, organism-based, Canis lupus familiaris; set-up: dose 1 mg/kg; conditions: in vivo; procedure, shortened: as §3
Rattus norvegicus [13] = test: Ability to reduce the total number of proximal depolarizations was tested in rat parietal cortex at 10 mg/kg, ig; format: functional; conditions: route intragastric; procedure, shortened: as §2
[14] = Percentage oral bioavailability determined in rat; format: ADME, organism-based; conditions: in vivo, read-out: Bioavailabiility
[15] = Half-life determined at 5 mg/kg, iv, in rat; format: ADME, organism-based; set-up: dose 5 mg/kg; conditions: in vivo
Procedure, shortened: (§5)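 Sprague–Dawley rats (n = 3), 5 mg/kg iv as a solution in 90% PEG-400/10% Tween 80; plasma pharmacokinetics giving clearance, half-life and steady-state volume of distribution.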

Rattus norvegicus [16] = test: Ability to reduce the total number of proximal depolarizations was tested in rat parietal cortex at 3 mg/kg, ig; format: functional; conditions: route intragastric; procedure, shortened: as §2
[17] = Percentage oral bioavailability determined in dog; format: ADME, organism-based, Canis lupus familiaris; conditions: in vivo, read-out: Bioavailabiility; procedure, shortened: as §4
[18] = Ratio of proximal to distal depolarizations determined in rat at 30 mg/kg; format: functional; procedure, shortened: as §2
[19] = Volume of distribution was determined in rat at 5 mg/kg, iv; format: ADME, organism-based; set-up: dose 5 mg/kg, route intravenous; conditions: in vivo, read-out: Vdss; procedure, shortened: as §5
[20] = target: Voltage-gated potassium channel, KQT; KCNQ2(Kv7.2)/KCNQ3(Kv7.3) (Homo sapiens, UniProt O43525+O43526); test: Effect on resting membrane potential in SH-SY5Y human neuroblastoma cells expressing native KCNQ channels
Chain of Voltage-gated potassium channel, KQT; KCNQ2(Kv7.2)/KCNQ3(Kv7.3) (O43526 whole entry): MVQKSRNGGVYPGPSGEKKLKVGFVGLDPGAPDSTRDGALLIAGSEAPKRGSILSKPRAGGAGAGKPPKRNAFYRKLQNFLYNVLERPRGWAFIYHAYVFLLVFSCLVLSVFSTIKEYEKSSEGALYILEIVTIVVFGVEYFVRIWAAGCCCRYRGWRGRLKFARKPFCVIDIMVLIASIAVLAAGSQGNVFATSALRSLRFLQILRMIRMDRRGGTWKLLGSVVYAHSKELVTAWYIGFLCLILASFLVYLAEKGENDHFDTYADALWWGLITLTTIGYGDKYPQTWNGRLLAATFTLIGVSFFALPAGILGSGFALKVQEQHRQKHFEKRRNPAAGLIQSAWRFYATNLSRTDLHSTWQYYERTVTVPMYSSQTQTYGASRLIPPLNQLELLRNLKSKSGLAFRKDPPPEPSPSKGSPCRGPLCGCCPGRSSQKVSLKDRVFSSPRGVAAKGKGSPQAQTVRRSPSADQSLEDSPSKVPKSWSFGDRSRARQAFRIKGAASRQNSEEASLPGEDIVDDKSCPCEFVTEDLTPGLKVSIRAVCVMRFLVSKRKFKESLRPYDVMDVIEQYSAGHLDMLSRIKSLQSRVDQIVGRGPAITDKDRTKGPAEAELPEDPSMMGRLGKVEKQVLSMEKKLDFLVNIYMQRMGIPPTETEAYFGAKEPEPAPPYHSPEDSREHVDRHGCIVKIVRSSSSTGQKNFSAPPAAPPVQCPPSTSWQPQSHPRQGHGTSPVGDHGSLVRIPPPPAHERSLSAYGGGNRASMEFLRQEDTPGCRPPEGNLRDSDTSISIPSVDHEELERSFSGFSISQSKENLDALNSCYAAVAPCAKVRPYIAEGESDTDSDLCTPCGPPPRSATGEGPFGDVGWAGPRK
Chain of Voltage-gated potassium channel, KQT; KCNQ2(Kv7.2)/KCNQ3(Kv7.3) (O43525 whole entry): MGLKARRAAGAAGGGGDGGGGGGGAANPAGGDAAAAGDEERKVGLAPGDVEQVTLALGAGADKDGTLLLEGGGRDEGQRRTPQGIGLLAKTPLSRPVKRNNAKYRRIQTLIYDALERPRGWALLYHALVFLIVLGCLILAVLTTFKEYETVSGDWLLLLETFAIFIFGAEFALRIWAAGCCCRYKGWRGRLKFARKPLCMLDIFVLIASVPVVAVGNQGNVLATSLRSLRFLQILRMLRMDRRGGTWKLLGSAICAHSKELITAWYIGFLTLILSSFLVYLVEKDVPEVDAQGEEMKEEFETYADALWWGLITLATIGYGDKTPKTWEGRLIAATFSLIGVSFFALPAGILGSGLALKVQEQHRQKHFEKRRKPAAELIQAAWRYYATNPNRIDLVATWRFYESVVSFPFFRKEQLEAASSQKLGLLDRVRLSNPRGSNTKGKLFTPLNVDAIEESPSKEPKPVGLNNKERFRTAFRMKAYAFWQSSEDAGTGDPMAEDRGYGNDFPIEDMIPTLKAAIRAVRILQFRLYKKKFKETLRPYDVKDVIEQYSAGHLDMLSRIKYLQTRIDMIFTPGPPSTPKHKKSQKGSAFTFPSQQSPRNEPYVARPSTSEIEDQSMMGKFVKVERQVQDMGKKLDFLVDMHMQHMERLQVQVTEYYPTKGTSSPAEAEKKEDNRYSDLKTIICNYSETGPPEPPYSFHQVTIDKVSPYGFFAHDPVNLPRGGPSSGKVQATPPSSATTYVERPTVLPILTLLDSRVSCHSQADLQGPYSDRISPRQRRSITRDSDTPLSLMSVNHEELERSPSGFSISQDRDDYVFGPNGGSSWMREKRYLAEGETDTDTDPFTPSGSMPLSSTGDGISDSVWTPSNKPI

[21] = tmax determined rat at 11 mg/kg, po; format: ADME, organism-based; set-up: dose 11 mg/kg, route oral; conditions: in vivo
[22] = Clearance rate determined at 5 mg/kg, iv, in rat; format: ADME, organism-based; set-up: dose 5 mg/kg; conditions: in vivo; procedure, shortened: as §5

`C[C@H](NC(=O)/C=C/c1ccccc1)c1cccc(N2CCOCC2)c1` showed a Concentration [1] of 300 nM, a Kp [2] of 0.78 and a concentration at 6 h [3] of 804 ng/mL. For the same compound, the No. of depolarizations (Rattus norvegicus [4]) was 23, the P/D [5] was 1.1 and the concentration at 6 h [6] was 631 ng/g. For the same compound, the half-life [7] was 3 h, the P/D [8] was 1.15 and the EC50 [9] was 6 µM. For the same compound, the Tmax [10] was 0.5 h, the Vd [11] was 3 L/kg and the clearance [12] was 12.7 mL/min/kg. For the same compound, the No. of depolarizations (Rattus norvegicus [13]) was 25, the bioavailability [14] was 93% and the half-life [15] was 2.1 h. For the same compound, the No. of depolarizations (Rattus norvegicus [16]) was 36, the bioavailability [17] was 100% and the P/D [18] was 1.22. For the same compound, the Vd [19] was 2.5 L/kg, the EC50 [20] was 0.69 µM and the Tmax [21] was 5 h. For the same compound, the clearance [22] was 41 mL/min/kg.
